From ChEMBL document CHEMBL5649170, “Sustained microglial depletion with CSF1R inhibitor impairs parenchymal plaque development in an Alzheimer's disease model” (Nat Commun, 2019) come the findings set out here.

Data set [1] deals with Mus musculus. Description: Antialzheimer activity in 5XFAD mouse assessed as microglial numbers by measuring number of Iba positive cells per FOV in somatosensory cortex at 75 ppm administered as rodent chow starting from 1.5 months and measured after 5 months by immunolabeling based confocal microscopic analysis (reference value: 281 to 613). As to conditions: route po, time 3.5 months, 2555 h. Type of data set: functional. A digest of the protocol:
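5xFAD mice fed PLX3397 at 75 ppm in AIN-76A chow from 1.5 to 5 months of age; retrosplenial and somatosensory cortex sections stained with Thio-S and immunolabeled for IBA1; confocal imaging, IBA1+ cells and plaques quantified per region; two-tailed independent t-test, n = 4–5 per group, mean ± SEM.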

Data set [2] can be described thus: Effect on Scn1b gene expression in wildtype mouse hippocampus assessed as percent change in Reads Per kilo base per Million mapped reads at 1200 ppm administered as rodent chow starting from 1.5 months and measured after 7 months by RNA-Seq analysis (reference value: 86.853 to […]). Type of data set: functional. As to conditions: route po, time 5.5 months, 4015 h.

Data set [3] can be described thus: Prevention of Nos1ap gene downregulation in 5XFAD mouse hippocampus assessed as percent change in Reads Per kilo base per Million mapped reads at 1200 ppm administered as rodent chow starting from 1.5 months and measured after 7 months by RNA-Seq analysis (reference value: 58.209 to 93.063 %). In kind it is functional. As to conditions: route po, time 5.5 months, 4015 h.

Data set [4] relates to Mus musculus. Description: Antialzheimer activity in 5XFAD mouse assessed as number of triads at 1200 ppm administered as rodent chow for 10 to 24 weeks by Y-maze test (reference value: 3 to 9). In kind it is functional. As to conditions: route po, time 10-24 weeks. A digest of the protocol:
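Y-maze: the sequence of arm entries was scored live and video-recorded. Triads were counted as sequential entries into three different arms. Mice had received 1200 ppm PLX5622 or control chow from 1.5 months of age.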

Data set [5] has as its system Mus musculus. The experiment in a line: Antialzheimer activity in 5XFAD mouse assessed as number of Iba positive cells per FOV in retro spinal cortex at 1200 ppm administered as rodent chow starting from 1.5 months and measured after 4 months (reference value: 210 to 529). As to conditions: route po, time 2.5 months, 1825 h. Type of data set: functional.
A short description of data set [6]: Effect on Spi1 gene expression in wild type mouse cortex at 1200 ppm administered as rodent chow starting from 1.5 months and measured after 7 months by RNA-Seq analysis (reference value: 1.059 to 1.887 RPKM). In kind it is functional. As to conditions: route po, time 5.5 months, 4015 h.
Data set [7] deals with Tyrosine-protein kinase Lyn (Homo sapiens, UniProt P07948). The experiment in a line: Inhibition of LYN_A (unknown origin).
Data set [8] addresses MAP/microtubule affinity-regulating kinase 3 (Homo sapiens, UniProt P27448). The experiment in a line: Inhibition of MARK3 (unknown origin).
Data set [9] relates to Mus musculus. The experiment in a line: Antialzheimer activity in 5XFAD mouse assessed as amyloidbeta40 level in detergent soluble thalamus fraction measured per microgram protein at 1200 ppm administered as rodent chow starting from 1.5 months and measured after 7 months by ELISA (reference value: 0 to 0.047 pg). In kind it is functional. As to conditions: route po, time 5.5 months, 4015 h. A digest of the protocol:
(§1)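 PLX5622 at 1200 ppm in chow given to 5xFAD mice from 1.5 months to 4 or 7 months of age; cortex and thalamus homogenized in TPER (detergent-soluble), pellets re-homogenized in 70% formic acid and spun 100,000 g, 1 h, 4 °C (insoluble); protein by Bradford/Lowry; Aβ species measured by Meso Scale electrochemiluminescence immunoassay, normalized to protein; n = 7–8 per group at 7 months.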

For data set [10], the target named is Ribosomal protein S6 kinase alpha-2 (Homo sapiens, UniProt Q15349). Description: Inhibition of RPS6KA2 (unknown origin).
The target of data set [11] is Dual specificity tyrosine-phosphorylation-regulated kinase 3 (Homo sapiens, UniProt O43781). Description: Inhibition of DYRK3 (unknown origin).
Data set [12] in a line: Toxicity in wildtype mouse assessed as number of open arm entries at 1200 ppm administered as rodent chow for 10 to 24 weeks by Elevated plus maze test (reference value: 7 to 29). As to conditions: in vivo, po, time 10-24 weeks.
Data set [13] concerns the target Serine/threonine-protein kinase pim-1 (Homo sapiens, UniProt P11309). Description: Inhibition of PIM1 (unknown origin).
The subject of data set [14] is Mus musculus. The experiment in a line: Antialzheimer activity in 5XFAD mouse assessed as alteration in plaque morphology by measuring average plaque circularity in thalamus at 1200 ppm administered as rodent chow starting from 1.5 months and measured after 7 months by Thio-S labeling based confocal microscopic analysis (reference value: 0.257 to 0.365). In kind it is functional. As to conditions: route po, time 5.5 months, 4015 h.

The nature of data set [15]: Prevention of Scn1b gene downregulation in 5XFAD mouse hippocampus assessed as percent change in Reads Per kilo base per Million mapped reads at 1200 ppm administered as rodent chow starting from 1.5 months and measured after 7 months by RNA-Seq analysis (reference value: 53.15 to 80.717 %). In kind it is functional. As to conditions: route po, time 5.5 months, 4015 h.

Data set [16] concerns the target Proto-oncogene tyrosine-protein kinase Src (Homo sapiens, UniProt P12931). The experiment in a line: Inhibition of SRC (unknown origin).
The nature of data set [17]: Volume of distribution at steady state in female rat at 1.13 mg/kg, iv administered as single dose. Type of data set: ADME, organism-based. As to conditions: in vivo, read-out: Vdss.
Data set [18] deals with Casein kinase I isoform delta (Homo sapiens, UniProt P48730). The experiment in a line: Inhibition of CSNK1D (unknown origin).
Data set [19] deals with Leukocyte tyrosine kinase receptor (Homo sapiens, UniProt P29376). The experiment in a line: Inhibition of LTK (unknown origin).
Data set [20] relates to Mus musculus. Description: Antialzheimer activity in 5XFAD mouse assessed as amyloidbeta42 level in detergent insoluble thalamus fraction measured per microgram protein at 1200 ppm administered as rodent chow starting from 1.5 months and measured after 4 months by ELISA (reference value: 181082 to 7435203 pg). In kind it is functional. As to conditions: route po, time 2.5 months, 1825 h. A digest of the protocol: as §1

Data set [21] deals with Mus musculus. Description: Induction of cerebral amyloid angiopathy in […] mouse at 1200 ppm administered as rodent chow for 24 weeks by immunolabeling based confocal microscopic analysis. As to conditions: route po. In kind it is functional, organism-based.
Data set [22] has as its target Vascular endothelial growth factor receptor 3 (Homo sapiens, UniProt P35916). Description: Inhibition of FLT4 (unknown origin).
Data set [23] is described as follows: Effect on Cst7 gene expression in wild type mouse hippocampus at 1200 ppm administered as rodent chow starting from 1.5 months and measured after 7 months by RNA-Seq analysis (reference value: 0.079 to 0.447 RPKM). Type of data set: functional. As to conditions: route po, time 5.5 months, 4015 h.
The target of data set [24] is Casein kinase I isoform alpha (Homo sapiens, UniProt P48729). Description: Inhibition of CSNK1A1 (unknown origin).
Data set [25] concerns Mus musculus. The experiment in a line: Effect on APP processing pathway in wildtype mouse assessed as PS1 protein signal intensity in cortex at 1200 ppm administered as rodent starting from 1.5 months and measured after 7 months (reference value: 78.906 to 243.681 %). In kind it is functional. As to conditions: route po, time 5.5 months, 4015 h.
The subject of data set [26] is Mus musculus. The experiment in a line: Effect on circulating leukocytes in wildtype mouse assessed as percentage of CD45+/PI- cells expressing CD11c at 1200 ppm administered as rodent chow for 10 to 24 weeks (reference value: 34.7 to 54.3 %). In kind it is functional. As to conditions: route po, time 10-24 weeks.
Data set [27] has as its target Platelet-derived growth factor receptor beta (Homo sapiens, UniProt P09619). Description: Inhibition of PDGFRB (unknown origin).

The structures appear in SMILES notation. The source made the active and inactive calls. No cut-off for these calls is given here. A value given as a limit tells only on which side of the number the result lay.

Chain of Vascular endothelial growth factor receptor 3 (P35916 whole entry): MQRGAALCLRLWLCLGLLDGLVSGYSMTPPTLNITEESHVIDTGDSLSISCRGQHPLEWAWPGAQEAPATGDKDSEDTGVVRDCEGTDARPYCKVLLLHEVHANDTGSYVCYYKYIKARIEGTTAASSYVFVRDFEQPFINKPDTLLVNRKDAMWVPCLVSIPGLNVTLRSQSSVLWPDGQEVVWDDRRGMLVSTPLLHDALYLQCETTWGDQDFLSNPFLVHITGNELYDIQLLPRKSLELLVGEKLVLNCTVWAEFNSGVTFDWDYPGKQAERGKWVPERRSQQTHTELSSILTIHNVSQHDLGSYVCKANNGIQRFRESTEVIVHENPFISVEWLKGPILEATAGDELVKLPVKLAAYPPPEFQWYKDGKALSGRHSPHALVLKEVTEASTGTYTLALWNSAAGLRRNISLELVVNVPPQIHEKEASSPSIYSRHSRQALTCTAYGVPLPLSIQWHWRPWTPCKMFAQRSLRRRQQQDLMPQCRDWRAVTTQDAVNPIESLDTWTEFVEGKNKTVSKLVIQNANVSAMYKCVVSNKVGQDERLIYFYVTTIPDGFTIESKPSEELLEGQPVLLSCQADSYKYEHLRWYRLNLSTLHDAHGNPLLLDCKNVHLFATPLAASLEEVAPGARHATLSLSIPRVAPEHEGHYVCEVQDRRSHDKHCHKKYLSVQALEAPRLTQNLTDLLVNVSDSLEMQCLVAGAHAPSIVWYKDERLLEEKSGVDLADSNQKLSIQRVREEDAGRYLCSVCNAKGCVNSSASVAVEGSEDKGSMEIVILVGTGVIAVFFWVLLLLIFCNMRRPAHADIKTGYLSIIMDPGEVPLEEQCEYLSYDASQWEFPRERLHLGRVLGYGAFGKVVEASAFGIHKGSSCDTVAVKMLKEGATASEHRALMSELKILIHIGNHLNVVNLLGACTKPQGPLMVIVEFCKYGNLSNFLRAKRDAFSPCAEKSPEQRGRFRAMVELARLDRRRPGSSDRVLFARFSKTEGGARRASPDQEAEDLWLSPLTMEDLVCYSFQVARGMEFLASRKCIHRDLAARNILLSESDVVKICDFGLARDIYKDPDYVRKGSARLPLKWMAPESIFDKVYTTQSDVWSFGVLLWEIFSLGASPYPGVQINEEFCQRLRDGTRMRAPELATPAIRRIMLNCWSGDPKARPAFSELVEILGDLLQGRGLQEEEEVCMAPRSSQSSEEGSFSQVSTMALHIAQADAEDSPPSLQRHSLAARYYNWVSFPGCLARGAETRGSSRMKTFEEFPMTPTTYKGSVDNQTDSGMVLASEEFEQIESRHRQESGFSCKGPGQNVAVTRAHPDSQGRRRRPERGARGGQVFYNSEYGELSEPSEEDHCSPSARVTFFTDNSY
Chain of Serine/threonine-protein kinase pim-1 (P11309 whole entry): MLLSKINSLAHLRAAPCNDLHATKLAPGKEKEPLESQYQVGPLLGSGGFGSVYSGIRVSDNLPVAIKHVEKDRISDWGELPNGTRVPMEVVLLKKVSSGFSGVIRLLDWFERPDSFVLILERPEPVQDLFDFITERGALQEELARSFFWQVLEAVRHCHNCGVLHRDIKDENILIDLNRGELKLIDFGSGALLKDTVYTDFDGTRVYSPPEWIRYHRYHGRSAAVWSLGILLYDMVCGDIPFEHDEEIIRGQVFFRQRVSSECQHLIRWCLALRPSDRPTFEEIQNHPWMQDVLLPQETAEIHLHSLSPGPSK
Chain of MAP/microtubule affinity-regulating kinase 3 (P27448 whole entry): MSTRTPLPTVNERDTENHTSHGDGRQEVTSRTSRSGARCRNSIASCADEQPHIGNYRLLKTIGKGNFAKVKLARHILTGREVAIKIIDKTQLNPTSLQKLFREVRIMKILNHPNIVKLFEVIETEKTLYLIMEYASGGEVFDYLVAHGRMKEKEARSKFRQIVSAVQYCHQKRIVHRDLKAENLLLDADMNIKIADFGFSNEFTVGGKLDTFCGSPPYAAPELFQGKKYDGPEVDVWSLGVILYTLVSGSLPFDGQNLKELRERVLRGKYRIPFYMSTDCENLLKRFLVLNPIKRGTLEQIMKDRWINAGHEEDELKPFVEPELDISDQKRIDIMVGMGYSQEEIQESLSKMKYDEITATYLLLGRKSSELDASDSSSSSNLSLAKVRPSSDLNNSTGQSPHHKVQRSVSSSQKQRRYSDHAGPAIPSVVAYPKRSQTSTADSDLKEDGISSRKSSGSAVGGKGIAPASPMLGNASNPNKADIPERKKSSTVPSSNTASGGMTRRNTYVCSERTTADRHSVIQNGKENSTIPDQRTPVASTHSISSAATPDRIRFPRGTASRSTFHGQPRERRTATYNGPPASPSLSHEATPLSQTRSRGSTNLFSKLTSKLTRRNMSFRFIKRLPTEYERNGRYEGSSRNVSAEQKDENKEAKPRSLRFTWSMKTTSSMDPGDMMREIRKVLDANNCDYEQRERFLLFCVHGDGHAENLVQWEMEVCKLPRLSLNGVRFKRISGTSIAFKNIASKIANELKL
Chain of Casein kinase I isoform alpha (P48729 whole entry, canonical isoform): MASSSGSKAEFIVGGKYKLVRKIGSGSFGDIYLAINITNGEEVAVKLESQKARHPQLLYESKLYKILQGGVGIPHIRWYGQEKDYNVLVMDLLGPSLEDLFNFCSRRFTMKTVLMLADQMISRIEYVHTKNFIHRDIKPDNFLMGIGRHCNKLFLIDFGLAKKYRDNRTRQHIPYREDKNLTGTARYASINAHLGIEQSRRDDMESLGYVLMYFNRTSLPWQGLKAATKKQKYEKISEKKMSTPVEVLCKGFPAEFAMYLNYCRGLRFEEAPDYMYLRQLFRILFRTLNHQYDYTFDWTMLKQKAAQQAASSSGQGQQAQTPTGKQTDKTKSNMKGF
Chain of Dual specificity tyrosine-phosphorylation-regulated kinase 3 (O43781 whole entry): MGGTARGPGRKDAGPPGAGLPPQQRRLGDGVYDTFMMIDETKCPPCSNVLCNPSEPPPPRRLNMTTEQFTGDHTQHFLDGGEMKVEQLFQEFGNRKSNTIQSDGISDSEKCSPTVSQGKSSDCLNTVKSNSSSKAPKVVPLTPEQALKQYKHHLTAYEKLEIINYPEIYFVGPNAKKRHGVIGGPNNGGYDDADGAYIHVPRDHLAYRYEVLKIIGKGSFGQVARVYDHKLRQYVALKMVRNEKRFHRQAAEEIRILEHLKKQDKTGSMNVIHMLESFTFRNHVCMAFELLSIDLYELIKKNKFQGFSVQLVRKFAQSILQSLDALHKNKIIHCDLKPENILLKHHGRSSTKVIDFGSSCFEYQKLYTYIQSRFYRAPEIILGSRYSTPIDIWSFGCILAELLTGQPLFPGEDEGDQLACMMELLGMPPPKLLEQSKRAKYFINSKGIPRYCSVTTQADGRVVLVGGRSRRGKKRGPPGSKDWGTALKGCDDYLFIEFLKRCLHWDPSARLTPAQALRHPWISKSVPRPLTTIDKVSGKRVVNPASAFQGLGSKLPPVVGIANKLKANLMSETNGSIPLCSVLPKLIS
Chain of Proto-oncogene tyrosine-protein kinase Src (P12931 2-536 limits assumed): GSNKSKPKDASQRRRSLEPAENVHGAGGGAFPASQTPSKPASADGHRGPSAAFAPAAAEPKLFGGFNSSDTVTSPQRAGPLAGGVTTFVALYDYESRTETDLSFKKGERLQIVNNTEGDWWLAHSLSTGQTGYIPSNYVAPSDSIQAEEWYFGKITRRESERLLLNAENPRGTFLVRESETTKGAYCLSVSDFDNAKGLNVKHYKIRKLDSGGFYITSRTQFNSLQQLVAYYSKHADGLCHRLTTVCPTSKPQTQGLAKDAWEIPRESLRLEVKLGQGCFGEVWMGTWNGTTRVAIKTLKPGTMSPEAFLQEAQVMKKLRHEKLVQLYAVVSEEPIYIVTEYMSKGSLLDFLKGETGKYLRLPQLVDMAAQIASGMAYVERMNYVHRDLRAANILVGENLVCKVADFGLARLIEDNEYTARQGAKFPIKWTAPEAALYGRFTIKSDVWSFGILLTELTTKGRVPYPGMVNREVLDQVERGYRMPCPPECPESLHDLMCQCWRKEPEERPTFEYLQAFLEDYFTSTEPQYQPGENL
Chain of Tyrosine-protein kinase Lyn (P07948 whole entry): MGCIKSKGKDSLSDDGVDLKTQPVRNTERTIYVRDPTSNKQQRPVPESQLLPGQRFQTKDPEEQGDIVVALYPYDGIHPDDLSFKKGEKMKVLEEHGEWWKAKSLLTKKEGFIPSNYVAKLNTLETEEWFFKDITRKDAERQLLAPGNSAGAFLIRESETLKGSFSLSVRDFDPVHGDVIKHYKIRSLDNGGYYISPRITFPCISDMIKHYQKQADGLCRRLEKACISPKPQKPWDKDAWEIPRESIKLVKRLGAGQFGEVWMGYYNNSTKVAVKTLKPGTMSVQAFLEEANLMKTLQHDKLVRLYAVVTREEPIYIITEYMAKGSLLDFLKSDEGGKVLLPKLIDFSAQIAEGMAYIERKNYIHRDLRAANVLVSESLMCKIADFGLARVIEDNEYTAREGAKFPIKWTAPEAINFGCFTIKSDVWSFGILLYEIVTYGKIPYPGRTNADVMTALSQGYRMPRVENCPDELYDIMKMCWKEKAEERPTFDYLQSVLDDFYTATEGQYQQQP
Chain of Casein kinase I isoform delta (P48730 whole entry, canonical isoform): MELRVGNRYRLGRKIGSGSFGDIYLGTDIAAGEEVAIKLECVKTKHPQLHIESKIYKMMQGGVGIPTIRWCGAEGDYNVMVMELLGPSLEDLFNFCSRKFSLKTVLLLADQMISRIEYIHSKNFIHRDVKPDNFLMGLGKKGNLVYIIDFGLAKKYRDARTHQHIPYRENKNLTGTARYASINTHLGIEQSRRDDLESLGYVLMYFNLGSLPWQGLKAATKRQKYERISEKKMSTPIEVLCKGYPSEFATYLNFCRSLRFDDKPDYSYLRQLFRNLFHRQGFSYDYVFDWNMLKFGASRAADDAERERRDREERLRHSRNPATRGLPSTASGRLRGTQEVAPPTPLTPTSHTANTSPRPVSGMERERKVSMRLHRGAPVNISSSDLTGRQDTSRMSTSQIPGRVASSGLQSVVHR

As for `FC(F)(F)c1ccc(CNc2ccc(Cc3c[nH]c4ncc(Cl)cc34)cn2)cn1` [PEXIDARTINIB], the Activity in the data set with Mus musculus [1] turned out to be 345.
`COc1ncc(F)cc1CNc1ccc(Cc2c[nH]c3ncc(C)cc23)c(F)n1` [PLX-5622]: the Activity in data set [2] is 83.818%; in [3], 82.746%; in the data set on Mus musculus [4], 2; with Mus musculus [5], 0; in data set [6], 0 RPKM; in the data set with Mus musculus [9] it was 0 pg. Moreover, the Activity in data set [12] is on record as 6; in the data set on Mus musculus [14], 0.175; in data set [15], 84.37%; in the data set on Mus musculus [20] it was 117968.4 pg; in data set [23], 0 RPKM; in the data set with Mus musculus [25] it was 99.34%. In the data set with Mus musculus [26], the Activity stood at 31.4%. For the same compound, the IC50 in data set [7], in data set [8], in data set [10], in [11], in data set [13] and in data set [16] was more than 1 µM throughout. In addition, the IC50 in [18], in data set [19], in data set [22], in [24] and in [27] was more than 1 µM in each case. Also, the Vd in data set [17] stood at 1 L/kg. Also, the result in the data set on Mus musculus [21] was inactive.
